Rows were chosen to be rich in hits. Some 2.3% of all compounds tested hit in one or more screens of this group.
TRPC4 PAM = allosterically enhances the mouse TRPC4 cation channel; actives 0.42% (n = 310,000); HEK293 TRPC4beta/mu-opioid, DAMGO EC20, Fluo-4 Ca2+ flux; active compounds read high; Q9QUQ5; B-score at 10 µM;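 active means B-score of calcium response area above 5 SD of library B-scores, with initial fluorescence ratio within 5 SD of library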;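 further: B-score of integrated fluorescence ratio over time as area under calcium response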
Target sequence (Q9QUQ5 whole entry, looked up): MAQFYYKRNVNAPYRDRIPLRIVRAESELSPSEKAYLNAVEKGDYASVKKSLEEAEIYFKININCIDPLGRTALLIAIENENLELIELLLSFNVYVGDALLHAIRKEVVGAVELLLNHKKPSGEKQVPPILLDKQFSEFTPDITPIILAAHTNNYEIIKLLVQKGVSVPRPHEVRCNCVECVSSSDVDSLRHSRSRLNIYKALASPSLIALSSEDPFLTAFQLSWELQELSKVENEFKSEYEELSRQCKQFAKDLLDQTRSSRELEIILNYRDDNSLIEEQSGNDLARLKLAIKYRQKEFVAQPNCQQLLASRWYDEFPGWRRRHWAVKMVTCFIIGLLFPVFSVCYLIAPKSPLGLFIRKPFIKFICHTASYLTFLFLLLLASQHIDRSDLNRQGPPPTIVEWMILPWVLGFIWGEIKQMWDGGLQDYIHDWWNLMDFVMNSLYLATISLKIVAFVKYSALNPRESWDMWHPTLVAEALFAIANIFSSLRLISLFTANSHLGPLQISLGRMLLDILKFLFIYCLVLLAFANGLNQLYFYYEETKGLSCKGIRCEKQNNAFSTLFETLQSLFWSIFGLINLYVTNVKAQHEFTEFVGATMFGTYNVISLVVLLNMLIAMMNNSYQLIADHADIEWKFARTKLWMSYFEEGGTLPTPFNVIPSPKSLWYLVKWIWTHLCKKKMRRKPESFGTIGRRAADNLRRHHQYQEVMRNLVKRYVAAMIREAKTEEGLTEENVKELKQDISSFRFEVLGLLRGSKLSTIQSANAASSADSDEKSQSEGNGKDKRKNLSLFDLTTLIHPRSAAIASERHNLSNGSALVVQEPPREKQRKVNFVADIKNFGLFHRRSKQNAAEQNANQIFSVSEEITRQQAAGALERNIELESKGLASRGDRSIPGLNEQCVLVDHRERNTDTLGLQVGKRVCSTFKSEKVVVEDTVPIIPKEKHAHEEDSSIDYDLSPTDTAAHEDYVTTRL
TRPC6 act = mouse TRPC6 channel activation. Q61143. HEK293-TRPC6 membrane potential dye fluorescence; active compounds read high. B-score at 10 µM. actives 0.13% (n = 310,000);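 active means B-score of the integrated fluorescence ratio above library mean plus 3 SD, and starting fluorescence ratio within library mean plus 5 SD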;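 further: higher score means more depolarization so channel activation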
TRPC6 inh = blocks the mouse TRPC6 cation channel. Q61143. AID 2553. HEK293-TRPC6, membrane potential dye, ACh-evoked depolarization; active compounds read low. actives 1.1% (n = 310,000). B-score at 10 µM;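 active means B-score under library mean minus 3 SD, initial fluorescence not abnormally high, positive integrated signal ratio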;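 further: B-score derived from integrated fluorescence ratio over the kinetic read; more negative B-score means stronger inhibition of depolarization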
TRPC4 block = blocks the mouse TRPC4 cation channel; Q9QUQ5; B-score at 10 µM; actives 0.39% (n = 300,000); HEK293 TRPC4beta/mu-opioid, DAMGO-evoked Fluo4 calcium flux; active compounds read low;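 active means B-score over 3 SD under the library average, no early fluorescence shift, positive overall ratio signal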
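Assay system: HEK293 cells with stable TRPC4beta plus mu-opioid receptor expression; Probe or stimulus: DAMGO in two steps, submaximal then maximal; Dosing: single-point compound dosing; Measured by: Fluo4 calcium-dye fluorescence, kinetic read; Read-out basis: B score from integrated Fluo4 fluorescence ratio.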
TRPC4 act = opens the mouse TRPC4 cation channel. Q9QUQ5. actives 0.49% (n = 310,000). B-score at 10 µM. HEK293 TRPC4beta/mu-opioid, Fluo4 calcium fluorescence; active compounds read high;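 active means B-score above 5 SD of library B-scores, and initial fluorescence ratio not above library mean plus 5 SD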;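 further: positive B-score marks a calcium rise read as TRPC4 activation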
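Incubation: 45 min room-temperature Fluo4 loading, 110 s read / System: HEK293 cells stably co-expressing mouse TRPC4beta and mu-opioid receptor / Signal: Fluo4 fluorescence, kinetic / Control set: buffer (low) and maximal DAMGO (high) / Measure: integrated baseline-normalised fluorescence ratio, converted to per-well B score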
TRPC4 sel inh 2 = mouse TRPC4 off-target activity of TRPC6 inhibitors, second screen | shares compounds with TRPC6 inh | HEK293 TRPC4/MOR, membrane potential dye fluorescence; channel activated by saturating DAMGO dose | AID 2776 | inhibition, % at 10 µM | actives 42% (n = 920);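 active means compounds whose fluorescence signal differed from control wells by over 3 SD, either direction, in both duplicate plates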
TRPC4 spec = selectivity of TRPC6 inhibitors: effect on mouse TRPC4. shares compounds with TRPC6 inh. HEK293 TRPC4/mu-opioid, membrane potential fluorescence. activity change, negative = inhibition, % at 10 µM. actives 61% (n = 920). AID 2777;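 active means rise or fall in signal beyond 3 SD of buffer-only wells in both replicate plates, either sign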;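 further: integrated kinetic ratio of fluorescence range over baseline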
HEK293 MPD ctr 2-1 = second counter-screen for TRPC6 inhibitors: parental HEK293 cells | actives 31% (n = 920) | AID 2779 | signal change vs control, % at 10 µM | shares compounds with TRPC6 inh | parental HEK293 membrane potential dye fluorescence; maximal acetylcholine challenge after compound addition;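 active means membrane potential signal moving either way by over 3 SD of the maximum-effect control, in both duplicate plates, meaning non-specific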
HEK293 MPD ctr-1 = parental HEK293 nonspecific activity of TRPC6 inhibitors | shares compounds with TRPC6 inh | parental HEK293 membrane potential dye fluorescence | membrane potential signal change, % at 10 µM | actives 60% (n = 920) | AID 2780;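 active means membrane potential signal shifting up or down by more than 3 SD of buffer-only wells, on both duplicate plates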
HEK293 MPD ctr-2 = counter-screen for TRPC6 modulators: effect in parental HEK293 cells | actives 51% (n = 2,400) | membrane potential dye fluorescence | membrane potential signal change, % at 10 µM | shares compounds with TRPC6 inh;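 active means membrane potential signal moves up or down beyond 5 SD from buffer-only wells, on both duplicate plates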
HEK293 MPD ctr 2-2 = second counter-screen for TRPC6 modulators: effect in parental HEK293 cells; shares compounds with TRPC6 inh; membrane potential dye fluorescence; after compound, maximal acetylcholine stimulation; inhibition, % at 10 µM; actives 14% (n = 2,400); AID 488926;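 active means membrane potential signal drops by more than 5 SD from the mean control signal, in both duplicate plates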;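 further: plate controls were acetylcholine ECmax control wells for no effect and buffer only wells for full effect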
TRPC4/MOR mod = mouse TRPC4 off-target activity of TRPC6 modulators; shares compounds with TRPC6 inh; HEK293 TRPC4/mu-opioid, membrane potential fluorescence; percent change from control (negative = decrease, positive = increase), % at 10 µM; actives 69% (n = 2,400); AID 488927;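 active means membrane potential signal moved up or down beyond 5 SD of buffer control wells, in both duplicate plates, actives on both sides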;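 further: plate controls were assay buffer wells for no effect and DAMGO maximal-effect wells for full effect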
TRPC4 ctr inh 2 = second check of whether TRPC6 modulators also affect mouse TRPC4; shares compounds with TRPC6 inh; HEK293 TRPC4/mu-opioid, membrane potential dye fluorescence; stimulated with maximal-effect DAMGO; inhibition, % at 10 µM; actives 55% (n = 2,400); AID 488928;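 active means drop in membrane potential signal beyond 5 SD of the control wells in both duplicate plates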;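 further: TRPC4 counter screen for TRPC6 hits run under conditions tuned for TRPC6 not TRPC4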
TRPC6 block conf = mouse TRPC6 inhibitor confirmation. HEK293-TRPC6, membrane potential dye, ACh-evoked depolarization. actives 43% (n = 3,300). inhibition, % at 10 µM. AID 488960. shares compounds with TRPC6 inh;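 active means fluorescence ratio falls more than 5 SD below the full-stimulation control mean, in both duplicate runs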;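 further: integrated fluorescence ratio of peak minus minimum over baseline after agonist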
TRPC6 act conf = mouse TRPC6 activator confirmation; shares compounds with TRPC6 inh; HEK293-TRPC6 membrane potential dye fluorescence, FDSS; activation, % at 10 µM; actives 11% (n = 2,800);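 active means ratio signal rise beyond 5 SD above unstimulated control wells' mean, seen in both duplicate runs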;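 further: plate controls were buffer EC0 wells for no effect and acetylcholine ECmax response for full effect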
Starred values were filed as active, the others as inactive; i = inactive; . = no result shown.

SMILES	TRPC4 PAM	TRPC6 act	TRPC6 inh	TRPC4 block	TRPC4 act	HEK293 MPD ctr-2	HEK293 MPD ctr 2-2	TRPC4/MOR mod	TRPC4 ctr inh 2	TRPC6 block conf	TRPC6 act conf	others
CC(=O)n1ccnc1	i	i	i	i	i	.	.	.	.	.	.
O=c1[nH]c(CN2CCN(C/C=C/c3ccccc3)CC2)nc2cc(Cl)ccc12	i	i	-5.3*	i	i	i	i	8.5%*	44%*	i	i
O=C(O)C1=C[C@H](c2ccc3c(c2)OCO3)C[C@H](OCc2ccc(CO)cc2)O1	i	i	i	i	i	.	.	.	.	.	.
CCC(C)(C)NC(=O)C(c1ccc(C)o1)N(Cc1cccs1)C(=O)Cn1nnc2ccccc21 (stereo not drawn)	i	15*	i	i	i	342%*	i	80%*	i	i	99%*
CCc1cc(-c2[nH]ncc2-c2ccc3c(c2)OCO3)c(O)cc1O	i	i	-5.3*	i	i	i	i	i	70%*	65%*	i
Cc1ccc(C2C3C(=O)N(c4ccccc4)C(=O)C3N3CCCN23)cc1 (stereo not drawn)	i	i	i	i	i	.	.	.	.	.	.
C=CCN1C2CCCC1CC(NC(=O)Nc1cccc(C(C)=O)c1)C2 (stereo not drawn)	i	i	-5.4*	i	i	i	i	i	i	85%*	.
O=C(CNC(=O)c1ccccc1F)OCCOc1cccc(Cl)c1	i	i	i	i	i	.	.	.	.	.	.
c1csc(-c2nc(NCCCN3CCOCC3)c3ccccc3n2)c1	i	i	-7.2*	i	i	-180%*	i	-40%*	72%*	68%*	i
COC1=C/C(=C/c2c(O)c(C#N)c3ccccn23)C=CC1=O	i	i	i	i	i	.	.	.	.	.	.
COc1ccc(S(=O)(=O)N2CCCCCC2)cc1NC(=O)Cc1cc(OC)c(OC)c(OC)c1	i	i	i	i	i	.	.	.	.	.	.
Cc1cccn2cc(-c3ccc4c(c3)NC(=O)CO4)nc12	i	i	-5.9*	i	i	-84%*	i	-16%*	i	i	i
CN1CCN(CC(O)COc2ccc(Cl)cc2)CC1 (stereo not drawn)	i	i	i	i	i	.	.	.	.	.	.
O=C(c1cc2c(s1)CCCCC2)N1CCN(c2ncccn2)CC1	i	i	i	i	i	.	.	.	.	.	.
CNCC(=O)N(CC(C)C)c1c(N)n(CC(C)C)c(=O)[nH]c1=O	i	i	i	i	i	.	.	.	.	.	.
COc1ccc([N+](=O)[O-])cc1NC(=O)C(C)OC(=O)c1cccnc1 (stereo not drawn)	i	i	i	i	i	.	.	.	.	.	.
O=C(COC(=O)c1cc[n+]([O-])cc1)Nc1cc([N+](=O)[O-])ccc1Cl	i	i	i	i	i	.	.	.	.	.	.
Cc1nnc(Nc2ccc3c(c2)ncn3C)c2ccccc12	i	i	-9.5*	i	i	.	.	.	.	56%*	i	TRPC4 sel inh 2=i;TRPC4 spec=-24%*;HEK293 MPD ctr 2-1=-7.0%*;HEK293 MPD ctr-1=-324%*
CN1CCN(/N=C/c2ccc(N(C)c3ccccc3)cc2)CC1	i	i	-7.1*	i	i	i	i	-12%*	56%*	63%*	i
O=C(CC(c1ccccc1)c1cc(Cl)ccc1O)N1CCCC1 (stereo not drawn)	i	i	i	i	i	.	.	.	.	.	.
CC1(C(O)(C#CC[N+]2(C)CCCCC2)c2ccccc2)CCCC1 (stereo not drawn)	i	i	-11*	i	i	.	.	.	.	107%*	i	TRPC4 sel inh 2=i;TRPC4 spec=i;HEK293 MPD ctr 2-1=-26%*;HEK293 MPD ctr-1=i
Cc1cccc(NC(=O)c2cc(-c3cccnc3)nc3c(C)cccc23)n1	i	i	i	i	i	.	.	.	.	.	.
CN(C)c1cc[n+](CC(=O)Nc2ccc(Oc3ccccc3)cc2)cc1	i	i	-6.3*	i	i	i	i	-10%*	i	i	i
CCN1CCN(c2ccc([N+](=O)[O-])c(Sc3nc4ccccc4[nH]3)c2)CC1	i	i	-5.4*	i	i	i	i	-12%*	61%*	46%*	i
CC(C)(C)NCC(O)(c1ccc(Cl)cc1)c1ccc(Cl)cc1	i	i	i	i	i	.	.	.	.	.	.
c1cncc(CNc2ncnc3sccc23)c1	i	28*	i	i	44*	i	i	i	i	i	i
COC(=O)CCc1c(COC(C)=O)[nH]c(C(=O)OCc2ccccc2)c1C	i	i	i	i	i	.	.	.	.	.	.
COc1ccc(-n2cnnc2SCc2csc(-c3ccccc3)n2)cc1	i	i	-5.2*	i	i	i	i	14%*	i	43%*	.
CCc1cccc(OCC(=O)Nc2ccccc2N2CCCC2)c1	i	i	-6.1*	i	i	i	i	i	33%*	i	i

Screens as filed in PubChem.
